In ChEMBL document CHEMBL4043191, “Discovery of novel inhibitors of multidrug-resistant Acinetobacter baumannii” (2017):
Values after ≈ are worked out from the molar mass of the structure shown.

Experiments:
Acinetobacter baumannii [1] = assay: Antimicrobial activity against Acinetobacter baumannii ATCC AB19606 incubated for 16 to 20 hrs by broth microdilution method; type: functional
Procedure, shortened: (§1)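 CLSI broth microdilution in CAMHB, twofold dilutions at final 0.250–128 µg/mL, each in triplicate. Overnight colonies from 5% horse blood agar were suspended in PBS to OD600 0.1 and diluted to a starting inoculum of 5 x 10^5 CFU/mL. Incubated 37 °C for 16–20 h. MIC is the lowest concentration with no visible growth. Quality control used E. coli ATCC 25922 with ampicillin. Final DMSO <1%.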

Acinetobacter baumannii [2] = assay: Antimicrobial activity against Acinetobacter baumannii ATCC AB17978 incubated for 16 to 20 hrs by broth microdilution method; type: functional; procedure, shortened: as §1
Acinetobacter baumannii [3] = assay: Antimicrobial activity against Acinetobacter baumannii isolate AB5075 incubated for 16 to 20 hrs by broth microdilution method; type: functional; procedure, shortened: as §1
Acinetobacter baumannii [4] = assay: Antimicrobial activity against Acinetobacter baumannii isolate AB5711 incubated for 16 to 20 hrs by broth microdilution method; type: functional; procedure, shortened: as §1
Acinetobacter baumannii [5] = assay: Antimicrobial activity against Acinetobacter baumannii isolate AB3560 incubated for 16 to 20 hrs by broth microdilution method; type: functional; procedure, shortened: as §1
Acinetobacter baumannii [6] = assay: Antimicrobial activity against Acinetobacter baumannii isolate AB3638 incubated for 16 to 20 hrs by broth microdilution method; type: functional; procedure, shortened: as §1
Acinetobacter baumannii [7] = assay: Antimicrobial activity against Acinetobacter baumannii isolate AB0087 incubated for 16 to 20 hrs by broth microdilution method; type: functional; procedure, shortened: as §1
Acinetobacter baumannii [8] = assay: Antimicrobial activity against Acinetobacter baumannii isolate AB4052 incubated for 16 to 20 hrs by broth microdilution method; type: functional; procedure, shortened: as §1
Acinetobacter baumannii [9] = assay: Antimicrobial activity against Acinetobacter baumannii isolate AB5674 incubated for 16 to 20 hrs by broth microdilution method; type: functional; procedure, shortened: as §1
Acinetobacter baumannii [10] = assay: Antimicrobial activity against Acinetobacter baumannii isolate AB0967 incubated for 16 to 20 hrs by broth microdilution method; type: functional; procedure, shortened: as §1
Acinetobacter baumannii [11] = assay: Antimicrobial activity against Acinetobacter baumannii isolate AB4795 incubated for 16 to 20 hrs by broth microdilution method; type: functional; procedure, shortened: as §1
Acinetobacter baumannii [12] = assay: Antimicrobial activity against Acinetobacter baumannii isolate AB4957 incubated for 16 to 20 hrs by broth microdilution method; type: functional; procedure, shortened: as §1
Acinetobacter baumannii [13] = assay: Antimicrobial activity against Acinetobacter baumannii isolate AB585 incubated for 16 to 20 hrs by broth microdilution method; type: functional; procedure, shortened: as §1
Acinetobacter baumannii [14] = assay: Antimicrobial activity against Acinetobacter baumannii isolate AB499 incubated for 16 to 20 hrs by broth microdilution method; type: functional; procedure, shortened: as §1
Acinetobacter baumannii [15] = assay: Antimicrobial activity against Acinetobacter baumannii isolate AB5075 assessed as reduction in bacterial colony count at 16 ug/ml incubated for 24 hrs by time kill kinetics assay relative to initial bacterial inoculum; type: functional
Procedure, shortened: (§2)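 Time-kill assay on AB5075. 1 mL CAMHB containing compound at 1, 2, 4 or 8× MIC was seeded with 5–7 x 10^5 CFU/mL and shaken at 37 °C for 24 h. Aliquots taken at 0, 6, 12 and 24 h were serially diluted, plated on LB agar and incubated 24 h at 37 °C before counting. Result given as log10 CFU/mL decrease versus initial inoculum. No-drug control; duplicate runs.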

Acinetobacter baumannii [16] = assay: Antimicrobial activity against Acinetobacter baumannii isolate AB5075 assessed as reduction in bacterial colony count at 32 ug/ml incubated for 24 hrs by time kill kinetics assay relative to initial bacterial inoculum; type: functional; procedure, shortened: as §2
Acinetobacter baumannii [17] = assay: Antimicrobial activity against Acinetobacter baumannii isolate AB5075 assessed as reduction in bacterial colony count at 64 ug/ml incubated for 24 hrs by time kill kinetics assay relative to initial bacterial inoculum; type: functional; procedure, shortened: as §2
Acinetobacter baumannii [18] = assay: Antimicrobial activity against Acinetobacter baumannii isolate AB5075 assessed as reduction in bacterial colony count at 128 ug/ml incubated for 24 hrs by time kill kinetics assay relative to initial bacterial inoculum; type: functional; procedure, shortened: as §2
Acinetobacter baumannii [19] = assay: Antimicrobial activity against Acinetobacter baumannii isolate AB5075 assessed as reduction in bacterial colony count at 32 ug/ml incubated for 30 mins by time kill kinetics assay relative to initial bacterial inoculum
Acinetobacter baumannii [20] = assay: Bactericidal activity against Acinetobacter baumannii isolate AB5075 assessed as reduction in bacterial colony count at 32 ug/ml incubated for 30 mins by time kill kinetics assay relative to initial bacterial inoculum relative to control; set-up: scale not given: the % may be the effect or the level left

Structure (SMILES)	MIC (Acinetobacter baumannii [1]) [µg/mL]	MIC (Acinetobacter baumannii [2]) [µg/mL]	MIC (Acinetobacter baumannii [3]) [µg/mL]	MIC (Acinetobacter baumannii [4]) [µg/mL]	MIC (Acinetobacter baumannii [5]) [µg/mL]	MIC (Acinetobacter baumannii [6]) [µg/mL]	MIC (Acinetobacter baumannii [7]) [µg/mL]	MIC (Acinetobacter baumannii [8]) [µg/mL]	MIC (Acinetobacter baumannii [9]) [µg/mL]	MIC (Acinetobacter baumannii [10]) [µg/mL]	MIC (Acinetobacter baumannii [11]) [µg/mL]	MIC (Acinetobacter baumannii [12]) [µg/mL]	MIC (Acinetobacter baumannii [13]) [µg/mL]	MIC (Acinetobacter baumannii [14]) [µg/mL]	Activity (Acinetobacter baumannii [15]) [log10CFU/ml]	Activity (Acinetobacter baumannii [16]) [log10CFU/ml]	Activity (Acinetobacter baumannii [17]) [log10CFU/ml]	Activity (Acinetobacter baumannii [18]) [log10CFU/ml]	Activity (Acinetobacter baumannii [19])	Activity (Acinetobacter baumannii [20]) [%]
CCO[C@@H]1CCC[C@H](CC(=O)NNc2ccccc2)[C@H]1O	16 (≈ 54.7 µM)	16 (≈ 54.7 µM)	16 (≈ 54.7 µM)	32 (≈ 109 µM)	32 (≈ 109 µM)	16 (≈ 54.7 µM)	4 (≈ 13.7 µM)	32 (≈ 109 µM)	16 (≈ 54.7 µM)	16 (≈ 54.7 µM)	8 (≈ 27.4 µM)	32 (≈ 109 µM)	8 (≈ 27.4 µM)	1 (≈ 3.42 µM)	0.46	0.75	1.24	1.74	–	–
CCOCCC(=O)NNc1ccccc1	16 (≈ 76.8 µM)	16 (≈ 76.8 µM)	16 (≈ 76.8 µM)	16 (≈ 76.8 µM)	32 (≈ 154 µM)	16 (≈ 76.8 µM)	2 (≈ 9.6 µM)	32 (≈ 154 µM)	16 (≈ 76.8 µM)	16 (≈ 76.8 µM)	8 (≈ 38.4 µM)	32 (≈ 154 µM)	8 (≈ 38.4 µM)	1 (≈ 4.8 µM)	0.73	1.02	1.42	2.1	–	–
Oc1ccc(Cl)cc1Cc1cc(Cl)ccc1O [DICHLOROPHEN]	16 (≈ 59.5 µM)	16 (≈ 59.5 µM)	32 (≈ 119 µM)	16 (≈ 59.5 µM)	16 (≈ 59.5 µM)	16 (≈ 59.5 µM)	8 (≈ 29.7 µM)	16 (≈ 59.5 µM)	16 (≈ 59.5 µM)	16 (≈ 59.5 µM)	16 (≈ 59.5 µM)	16 (≈ 59.5 µM)	8 (≈ 29.7 µM)	8 (≈ 29.7 µM)	–	–	–	–	>=3 log10CFU/ml	99.9
